This is a sample that favours compounds with a hit; in the whole collection about 4.8% have one here.
PAFAH2 inh: PAFAH2 (human) inhibition; Q99487; recombinant PAFAH2, FP-rhodamine activity probe, fluorescence polarization; inhibition, % at 3.39 µM; 340,000 compounds, 0.99% hits;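 active = inhibition above the mean over all tested compounds plus 3 SD, cut at about 30% in these data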;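 also: inhibitors block probe labeling of enzyme so polarization drops; 0% = enzyme with DMSO and 100% = wells lacking PAFAH2 protein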
PAFAH1B2 inh: blocks human PAF acetylhydrolase 1b catalytic subunit 2. P68402. recombinant PAFAH1B2, FP-rhodamine activity probe, fluorescence polarization. inhibition, % at 3.39 µM. 340,000 compounds, 1.2% hits. AID 492953;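 active = inhibition above the mean of all tested compounds plus 3 SD, cut at about 24% in these data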;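 also: 0% = enzyme with DMSO and 100% = wells lacking PAFAH1B2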
pPAFAH inh: pPAFAH (human) enzyme inhibition. Q13093. recombinant pPAFAH, FP-rhodamine probe fluorescence polarization. inhibition, % at 3.39 µM. 330,000 compounds, 1.5% hits. AID 463082;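 active = inhibition above the mean inhibition across the screen plus 3 SD, cut at about 25% in these data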;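 also: inhibitors block binding of the rhodamine activity-based probe so polarization drops; 0% = enzyme with DMSO and 100% = wells lacking pPAFAH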
NR3A LBD binder: modulators (binders) of human NR3A ligand-binding domain | NR3A LBD differential scanning fluorimetry, Tm shift; 0% = protein alone, 100% = glycine-bound protein | Tm shift relative to glycine control, % at 25 µM | 340,000 compounds, 2.5% hits | AID 1259313;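 active = melting temperature shift of at least 10% of the positive control shift, at one fixed dose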
PAFAH1B3 inh: blocks human PAF acetylhydrolase 1B catalytic subunit 3. Q15102. recombinant PAFAH1B3, FP-rhodamine probe, fluorescence polarization. inhibition, % at 3.39 µM. 340,000 compounds, 0.28% hits. AID 492972;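 active = inhibition above the screen-wide average of all tested compounds plus 3 SD, cut at about 25% in these data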;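 also: 0% = enzyme with DMSO only and 100% = wells lacking PAFAH1B3 protein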
Target sequence (Q15102 whole entry, looked up): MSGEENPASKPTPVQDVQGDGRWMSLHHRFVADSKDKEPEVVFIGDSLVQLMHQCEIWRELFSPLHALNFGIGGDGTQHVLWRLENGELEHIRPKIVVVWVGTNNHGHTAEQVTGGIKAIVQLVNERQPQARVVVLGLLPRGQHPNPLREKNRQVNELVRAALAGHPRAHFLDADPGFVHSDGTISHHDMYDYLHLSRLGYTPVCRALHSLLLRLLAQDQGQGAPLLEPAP
UCH37 DUB inh: human UCH37 deubiquitinating enzyme inhibition; Q9Y5K5; purified proteasome/UCH37, Ub-AMC cleavage fluorescence; inhibition, % (no concentration beside the values); 330,000 compounds, 0.33% hits; AID 588478;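 active = mean inhibition over replicate wells above about 20%, limit read from the data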;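 also: 0% = compound-free wells with enzyme and 100% = wells lacking proteasome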
Target sequence (Q9Y5K5 whole entry, looked up): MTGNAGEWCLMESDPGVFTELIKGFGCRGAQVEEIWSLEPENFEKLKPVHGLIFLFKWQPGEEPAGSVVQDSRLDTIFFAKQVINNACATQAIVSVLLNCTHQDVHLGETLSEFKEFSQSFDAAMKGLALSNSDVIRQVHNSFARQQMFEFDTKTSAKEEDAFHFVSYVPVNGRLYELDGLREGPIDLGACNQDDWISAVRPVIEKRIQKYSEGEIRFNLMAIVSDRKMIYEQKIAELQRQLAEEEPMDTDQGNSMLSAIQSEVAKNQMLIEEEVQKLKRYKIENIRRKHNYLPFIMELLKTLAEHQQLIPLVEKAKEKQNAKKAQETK
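Material: human UCH37 enzyme supplied as purified proteasome complex / Amount: 0.15 nM proteasome as dispensed / Buffer or medium: pH 7.4 Tris-HCl (50 mM) with ovalbumin, ATP-MgCl2, DTT / Times: preincubation 30 min, reaction 25 min, room temperature / Technique: AMC fluorescence from Ub-AMC cleavage, excitation 355 nm, emission 460 nm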
UCH37 reconfirm: reconfirmed inhibitor of human deubiquitinase UCH37; Proteasome-bound UCH37, Ub-AMC cleavage fluorescence; 480 compounds, 27% hits; inhibition, % at 20 µM; shares compounds with UCH37 DUB inh;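 active = average inhibition over replicates above about 50%, so the earlier screening hit is confirmed, limit read from the data; inactive = the rest, counted as false positives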;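 also: based on cleavage rate fitted by regression over a 30 min kinetic read; 0% = proteasome plus Ub-AMC and 100% = Ub-AMC without proteasome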
* marks the source's active call; other numbers are inactive results.

`CN(C)/C=C1/NC(=S)NC1=O` gave PAFAH2 inh -2, PAFAH1B2 inh 1, pPAFAH inh -5, NR3A LBD binder 1, PAFAH1B3 inh 3, UCH37 DUB inh 27* and UCH37 reconfirm 11.
Screening CNC(=O)c1ccc(-c2ccc(F)cc2)s1 returned PAFAH2 inh 8, PAFAH1B2 inh -1, pPAFAH inh 4, NR3A LBD binder -46, PAFAH1B3 inh 5 and UCH37 DUB inh -26.
`COC(=O)C1=C(C(=O)OC)[C@@H]2N(C)c3ccccc3[C@@]23C[C@@H](C(=O)OC)N(C(=O)CC(C)C)C3=N1` gave PAFAH2 inh 4, PAFAH1B2 inh 8, pPAFAH inh 2, NR3A LBD binder 2, PAFAH1B3 inh 16, UCH37 DUB inh 42* and UCH37 reconfirm 2.
Cc1ccccc1C=NNc1ccc(Cl)nn1 was read as UCH37 DUB inh -6.
Cc1cc(NC(=O)Nc2ccccc2F)ccc1Br was read as PAFAH2 inh -10, PAFAH1B2 inh -5, pPAFAH inh 0, NR3A LBD binder 26*, PAFAH1B3 inh -7, UCH37 DUB inh 38* and UCH37 reconfirm 17.
`C/C(=C\C(=O)C(F)(F)F)Nc1ccc(C(F)(F)F)cc1` gave PAFAH2 inh 0, PAFAH1B2 inh 4, pPAFAH inh 1, NR3A LBD binder -1, PAFAH1B3 inh 12, UCH37 DUB inh 46* and UCH37 reconfirm 6.
Screening Clc1ccc(-c2noc(COc3ccccc3)n2)cc1 returned PAFAH2 inh -1, PAFAH1B2 inh 3, pPAFAH inh 1, NR3A LBD binder 2, PAFAH1B3 inh -1 and UCH37 DUB inh 2.
O=C1C(Cl)=C(NCCc2ccccc2)C(=O)c2ccccc21 was read as PAFAH2 inh 30*, PAFAH1B2 inh 33*, NR3A LBD binder -4, PAFAH1B3 inh 40*, UCH37 DUB inh 76* and UCH37 reconfirm 87*.
`Cc1ccc(CC(=O)Nc2cc([N+](=O)[O-])ccc2F)cc1` gave PAFAH2 inh 4, PAFAH1B2 inh -3, pPAFAH inh 4, NR3A LBD binder -4, PAFAH1B3 inh 3 and UCH37 DUB inh 2.
Screening COc1ccc(CCNC(=O)COC(=O)c2sc(C)nc2C)cc1 returned PAFAH2 inh 23, PAFAH1B2 inh 1, pPAFAH inh 8, NR3A LBD binder 0, PAFAH1B3 inh 0 and UCH37 DUB inh 0.
Screening O=C(COC(=O)COc1cccc(F)c1)NCCC1=CCCCC1 returned PAFAH2 inh 4, PAFAH1B2 inh 6, pPAFAH inh 12, NR3A LBD binder 0, PAFAH1B3 inh 4 and UCH37 DUB inh 6.
Cn1nnnc1SC(C(=O)Nc1ccc(F)cc1)c1ccccc1 (centres undefined) was read as PAFAH2 inh 4, PAFAH1B2 inh 2, pPAFAH inh 2, NR3A LBD binder -2, PAFAH1B3 inh 11 and UCH37 DUB inh -2.
Screening NC1=CC(=O)C(=O)c2ccccc21 returned PAFAH2 inh 7, PAFAH1B2 inh 6, NR3A LBD binder -1, PAFAH1B3 inh 12, UCH37 DUB inh 44* and UCH37 reconfirm 58*.
`O=[N+]([O-])c1ccc(O)c(C=NNc2ccc(S(=O)(=O)O)cc2)c1` gave PAFAH2 inh 6, PAFAH1B2 inh 6, NR3A LBD binder -14, PAFAH1B3 inh 9, UCH37 DUB inh 25* and UCH37 reconfirm 15.
Screening O=C(COC(=O)c1ccc([N+](=O)[O-])s1)Nc1ccccc1 returned PAFAH2 inh 81*, PAFAH1B2 inh 10, pPAFAH inh 15, NR3A LBD binder 4, PAFAH1B3 inh 34*, UCH37 DUB inh 60* and UCH37 reconfirm 36.
`O=C(O)c1cccc(CN2C(=O)S/C(=C/c3ccccc3[N+](=O)[O-])C2=O)c1` gave PAFAH2 inh 1, PAFAH1B2 inh 7, pPAFAH inh 6, NR3A LBD binder 2, PAFAH1B3 inh 13, UCH37 DUB inh 80* and UCH37 reconfirm 35.
Screening NS(=O)(=O)c1ccc(N=Nc2c[nH]c(=O)c(O)c2)cc1 returned PAFAH2 inh 9, PAFAH1B2 inh 10, pPAFAH inh 9, NR3A LBD binder 1, PAFAH1B3 inh 15, UCH37 DUB inh 33* and UCH37 reconfirm 40.
For Cc1cc(C(=O)COC(=O)CNC(=O)c2ccco2)c(C)n1Cc1ccco1 the results were PAFAH2 inh 5, PAFAH1B2 inh -2, pPAFAH inh 2, NR3A LBD binder 1, PAFAH1B3 inh -2 and UCH37 DUB inh 6.
For Cc1[nH][nH]c(=O)c1C(c1c(C)[nH][nH]c1=O)c1cn(Cc2ccc(Cl)c(Cl)c2)c2ccccc12 the results were PAFAH2 inh 9, PAFAH1B2 inh 14, pPAFAH inh 18, NR3A LBD binder -8, PAFAH1B3 inh 19, UCH37 DUB inh 47* and UCH37 reconfirm 24.
